{"source": "paper PMC10319625", "about": "(PNAS Nexus, 2023)", "key": {"[1]": {"test_system": "PANC-1 and MIA PaCa-2", "details": "human pancreatic cancer cell lines, cited from earlier work"}, "[2]": {"test_system": "SAS cells", "assay": "Annexin V/PI staining", "assay_type": "cell-based, human", "details": "5 µM cAQ-mBen or 50 µM CDDP, 24 h", "summary_of_the_method": "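SAS cells were exposed for 24 h to 5 µM test compound or to 50 µM cisplatin (positive control), then stained with annexin V-FITC and propidium iodide. Positive cells are expressed as % of total cell number per field. Values are mean ± SD of total apoptotic cells (n = 5), compared by one-way ANOVA with Tukey's test.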"}, "[3]": {"test_system": "primary mouse bone marrow cells (BMCs)", "assay": "Cell proliferation assay", "assay_type": "cell-based", "details": "BMC (normal cells), 48 h"}, "[4]": {"test_system": "Ca9-22", "assay": "Cell proliferation assay", "assay_type": "cell-based, human", "details": "Ca9-22, 48 h"}, "[5]": {"test_system": "liver and kidney of KSN/Slc nude mice", "assay": "Histopathological analysis of liver and kidney, tumor-free mice", "assay_type": "in vivo, mouse", "details": "10 days treatment", "summary_of_the_method": "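Tumor-free KSN/Slc nude mice received saline, test compound or cisplatin for 10 days on the xenograft regimen. Liver and kidney sections were HE-stained for histopathology. Glomerulus area was measured (mean ± SD, n = 15 sections from 3 mice) and compared by one-way ANOVA with Tukey's test.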"}, "[6]": {"test_system": "HeLa", "assay": "Cell proliferation assay", "assay_type": "cell-based, human", "details": "48 h"}, "[7]": {"test_system": "SAS cells xenograft tumors in KSN/Slc nude mice", "assay": "Mouse xenograft model, tumor volume", "assay_type": "in vivo", "details": "3 µmol/kg cAQ-mBen or 30 µmol/kg CDDP, peritoneally every 2 days for 5 times", "summary_of_the_method": "(§1)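 SAS cells were inoculated subcutaneously into KSN/Slc nude mice. From day 7 after inoculation (day 0), mice received saline, 3 µmol/kg test compound or 30 µmol/kg cisplatin intraperitoneally every 2 days, 5 times. Tumor volume and body weight were recorded at set points to day 10 (n = 9 control and test, n = 8 cisplatin). Statistics: two-way ANOVA with Tukey's test.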"}, "[8]": {"test_system": "SAS cells", "assay": "Western blot analysis of caspase-3 and PARP-1 cleavages", "assay_type": "cell-based, human", "details": "5 µM cAQ-mBen or 50 µM CDDP, 12 or 24 h"}, "[9]": {"assay": "Mouse xenograft model, body weight", "assay_type": "in vivo", "details": "3 µmol/kg cAQ-mBen or 30 µmol/kg CDDP, every 2 days for 5 times", "summary_of_the_method": "as §1"}, "[10]": {"test_system": "SAS", "assay": "Cell proliferation assay", "assay_type": "cell-based, human", "details": "48 h"}, "[11]": {"assay_type": "in vivo, mouse", "details": "day 10 of treatment, versus negative control"}}, "note": "pIC50: −log10 of the molar value. Like-named read-outs stand apart in the source and are kept apart here."}
{"smiles": "O=C1c2cc(-c3ccc(CN4CCCC4)cc3)c3c4c(cc(NCCN5CCCC5)c(c24)C(=O)N1CCCN1CCOCC1)C(=O)N(CCCN1CCOCC1)C3=O", "note": "[SOP1812]", "values": [{"measurement": "expression of hTERT", "setting": "[1]; after 24 h", "value": "remained downregulated"}]}
{"smiles": "N.N.[Cl][Pt][Cl]", "note": "[CDDP, cis-diamminedichloroplatinum(II)]", "values": [{"measurement": "Anx Alone(%), cells positive for annexin V, % of total cell count, Mean", "setting": "[2]", "value": 24.0, "unit": "%"}, {"measurement": "PI (%), cells positive for PI signal, % of total cell count, Mean", "setting": "[2]", "value": 18.5, "unit": "%"}, {"measurement": "pIC50", "setting": "[3]", "value": 5.89}, {"measurement": "pIC50", "setting": "[4]", "value": 4.56}, {"measurement": "cell arrangement and size of the glomerulus in the kidney", "setting": "[5]", "value": "significant condensation of the glomerulus area"}, {"measurement": "pIC50", "setting": "[6]", "value": 6.30}, {"measurement": "increase in the tumor volume", "setting": "[7]", "value": "significantly suppressed"}, {"measurement": "digestion of PARP-1 and caspase-3", "setting": "[8]", "value": "observed in a time-dependent manner"}, {"measurement": "body weight of mice", "setting": "[9]", "value": "considerably reduced"}, {"measurement": "pIC50", "setting": "[10]", "value": 5.37}, {"measurement": "physiological indices of serum (BUN, UA, AST, ALT, CRE, and γ-GTP levels)", "setting": "[11]", "value": "substantial increase"}]}
{"smiles": "O=C1c2ccc3c4c(c(NCCN5CCCC5)cc(c24)C(=O)N1CCCN1CCOCC1)C(=O)N(CCCN1CCOCC1)C3=O", "note": "[CM03]", "values": [{"measurement": "expression of hTERT", "setting": "[1]; after 6 h", "value": "remained downregulated"}]}
